pIC50: −log10 of the molar value. Calls of active or inactive are those of the source. The calls are words filed in the database; no cut-off is given here.
Assays:
[1] = Inhibition of NF-kappaB activation in human TNFalpha-stimulated A549 cells preincubated for 2 hrs before TNFalpha challenge measured after 7 hrs post stimulation by luciferase reporter gene assay; assay type: cell-based
How it was run: (§1)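 Stable κB-luciferase-expressing A549 cells; NF-κB transcription activity read as luciferase signal; single concentration of 20 μM and dose-response experiments.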

[2] = tested on: HEK293; assay: Inhibition of TNFalpha-stimulated IkappaBalpha protein expression in HEK293 cells at 50 uM after 60 mins by Western blot analysis; assay type: functional, cell-based; settings: Homo sapiens
How it was run: (§2)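 HEK 293 cells stimulated with TNF-α with or without test agent; IκBα protein levels assessed by Western blotting at set times after stimulation.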

[3] = tested on: HEK293; assay: Inhibition of TNFalpha-stimulated IkappaBalpha protein expression in HEK293 cells at 50 uM after 120 mins by Western blot analysis; assay type: functional, cell-based; settings: Homo sapiens; how it was run: as §2
[4] = tested on: Hs 766; assay: Potentiation of gemcitabine-induced cytotoxicity against human Hs766T cells assessed as cell growth inhibition at 20 uM after 5 days by alamar blue assay; assay type: functional, cell-based
How it was run: (§3)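 Hs 766T and PANC-1 pancreatic tumour cells given test agent alone or combined with gemcitabine; growth inhibition measured; data representative of three independent experiments, mean ± SD.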

[5] = tested on: PANC-1; assay: Potentiation of gemcitabine-induced cytotoxicity against human PANC1 cells assessed as cell growth inhibition at 20 uM after 5 days by alamar blue assay; assay type: functional, cell-based; how it was run: as §3
[6] = tested on: PANC-1; assay: Growth inhibition of human PANC1 cells at 20 uM after 5 days by alamar blue assay; assay type: functional, cell-based; how it was run: as §3
[7] = tested on: Hs 766; assay: Growth inhibition of human Hs766T cells at 20 uM after 5 days by alamar blue assay; assay type: functional, cell-based; how it was run: as §3
[8] = tested on: A549; assay: Inhibition of NF-kappaB activation in human TNFalpha-stimulated A549 cells at 20 uM preincubated for 2 hrs before TNFalpha challenge measured after 7 hrs post stimulation by luciferase reporter gene assay; assay type: cell-based; how it was run: as §1
[9] = tested on: HEK293; assay: Inhibition of TNFalpha-stimulated IkappaBalpha protein expression in HEK293 cells at 50 uM after 30 mins by Western blot analysis; assay type: functional, cell-based; settings: Homo sapiens; how it was run: as §2
[10] = tested on: PANC-1; assay: Potentiation of gemcitabine-induced induction of apoptosis in human PANC1 cells assessed as activation of caspase 3/7 after 48 hrs by caspase-Glo 3 assay; assay type: functional, cell-based
How it was run: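 PANC-1 cells treated with test agent alone or combined with gemcitabine; caspase 3/7 activity read after 48 hr as apoptosis marker; representative of two independent experiments, mean ± SD.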

C=C1C(=O)O[C@@H]2C3O[C@]3(C)CC/C=C(\C)CC[C@@H]12 (some centres undefined)
pIC50 [1]: 5.33

COc1ccc2c(c1OC)C(=O)O[C@@H]2[C@H]1c2c(cc3c(c2OC)OCO3)CCN1C [NOSCAPINE]
pIC50 [1]: 4.19

COc1ccc2cc1Oc1cc(ccc1OC)CCC(=O)CCCC2
inhibition [2]: Active | inhibition [3]: Active | growth inhibition (GI) [4]: Active | growth inhibition (GI) [5]: Active | growth inhibition (GI) [6]: inactive | growth inhibition (GI) [7]: inactive | inhibition [8]: Active | pIC50 [1]: 4.84 | inhibition [9]: Active | Activity [10]: Active

COc1cc(/C=C/C(=O)CC(=O)/C=C/c2ccc(O)c(OC)c2)ccc1O [CURCUMIN]
pIC50 [1]: 4.69

COc1cc2ccc1Oc1cc(ccc1OC)CCC(O)CCCC2 (centres undefined) [PLATYCARYNOL]
pIC50 [1]: 4.44

Reference: ChEMBL document CHEMBL1938279, “Synthesis and evaluation of macrocyclic diarylether heptanoid natural products and their analogs” (Bioorg Med Chem Lett, 2012)
